Experimental data published in the RNAGym collection of RNA variant scans (doi:10.1126/science.aae0568).
This sample holds only a part of the variants without activity.

B1: tRNA (parent)
chain: GUUCCGUUGGCGUAAUGGUAACGCGUCUCCCUCCUAAGGAGAAGACUGCGGGUUCGAGUCCCGUACGGAACG

Variants of: B1
Experiment: yeast fitness relative to wild type (ratio to wild type); higher = fitter; tRNA-Arg(CCU), competitive growth, 37 C, YPD
Summary of the method: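 Variants of the tRNA-Arg(CCU) gene, chemically synthesised with a 3% per-site mutation rate at 69 sites, were placed at the native genomic locus in Saccharomyces cerevisiae. The pooled strains were competed in YPD at 37°C for 24 hours in six parallel replicates. Gene amplicons from the start population and from each end population were read by 100-nucleotide paired-end sequencing. Darwinian fitness relative to wild type came from changes in genotype frequencies; genotypes needed ≥ 100 starting reads, and estimates < 0.5 were set to 0.5.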
GUUCCGUUGGCGUAGUGGUAACGCGUCUCGCUCCUAAGGAGAAGACUGCGGGUUCGAGUCCCGUAUGGAACG [A15G C30G C66U] showed a yeast fitness of at most 0.5. Work on GCUCGGUUAGCGUAUUGGUAACGCGUCUCCCUCCUAAGGAGAAGACUGCGGGUUCGAGUCCCGUACGGAACG [U2C C5G G9A A15U] yielded a yeast fitness of 0.539. Variant GUUCCGUUGACGUAAUGGAAACGCGUCUCCCUCCUAAGGAGGAGACUGCGGGUUCGAGUCCCGUCCGGAACG [G10A U19A A42G A65C] has a yeast fitness of at most 0.5. Work on GUUACGUUGGCGUUAUGGUCACGCGUCGCCCUCCUAAGGAGAAGACUGCGGGUUCGAGUCCCAUACGGAACG [C4A A14U A20C U28G G63A] yielded a yeast fitness of 0.562. Variant GUUCCGUUGGAGUAAUGGUAACGUGUCUCCCUCAUAUGGAGAAGACUGCGGGUUCGAGUCCAGUAAGGAACG [C11A C24U C34A A37U C62A C66A] has a yeast fitness of 0.599. GUUCCGUUAGCGUAAUGGUAACGCGUCUCCCUCCUAAGGAGAAGACUGCGGGUUGGAGUCCCGUACGGAACG [G9A C55G] showed a yeast fitness of 0.549. In the case of GUUUCGUUGGCGUAAUGGUAACGCGUCUCCCUCCUAAGGAGAAGAGUGCGGGUUCGAGUCCCGUACGGACCG [C4U C46G A70C], the yeast fitness is reported as 1.01. Work on GUUCCGUUGGCGUAAUGGUAACGCGUCUCCCUCCUAAGGAGAAGACUGCGGGUUCGAGUCCCGUACCGUACG [G67C A69U] yielded a yeast fitness of 0.896. With GUUCCGUUGGCGUAAUGGCAACGCGUCUCCCUCCUAAGGAGAAGACUGCCGGUUCGAGUCCCGUACGGAACG [U19C G50C] the yeast fitness was 0.613. GUUCCGUUGGCGGAAUGGUAACGCGUCUCCUUCCAAAGGAGAAGACUGCGAGUUCGAGUCCCGUACGGUGCG [U13G C31U U35A G51A A69U A70G] gave a yeast fitness of at most 0.5. In the case of GUUCCGUUGGCGUAAUGGGAACGCGUCUCCCUCUUAAGGAGAAGACUGCGGGUUCGAGUCCCGUACGCAACG [U19G C34U G68C], the yeast fitness is reported as 0.591. Work on GUUCCGUUGGCGUAAUGGUAACGCGUCUCCCUCCUAAGGAGAAGACCGCGGGUUCGAGACCCGUCCGGACCG [U47C U59A A65C A70C] yielded a yeast fitness of at most 0.5. GUUCCGUUGGCGUUAUGGUAACGCGUCUCCCUCCUAAGGAGAGGACUGCGGGUUCGAGUCCUGUACGGAACG [A14U A43G C62U] showed a yeast fitness of at most 0.5. With GUUCCGCUGGCGUAAUGCUAACGCGUCUCCCUCCUAACGAGAAGACUGCGGGUUCGAGUCCAGUACGGAACG [U7C G18C G38C C62A] the yeast fitness was at most 0.5. GUUCCGUUGGCGUAAUGGUAACGCGUCUCCGUCCUAAGGAGAAGACUGCGGGUUCGAGUCCCGUCUGGAACG [C31G A65C C66U] showed a yeast fitness of at most 0.5. Variant GUUCCGUUGGCGUAAUGGUAACGUGUCUCCCUCGUAAGGAGAAGACUGCGGGUUCGAGUCCUGUACGGAACG [C24U C34G C62U] has a yeast fitness of 0.584. For GUUCCGUUGGCGUAAUGGUAACGCGUCUCUCUCCUACGGAGAAGACUGCGGGUUCGAGUCCCGUAUGGAACG [C30U A37C C66U], the yeast fitness was at most 0.5. Work on GAUCCGUUAGCGAAAUGGUAACGAGUCUCCCUCCUAAGGAGAAGCCUGCGGGUUCGAGUCCCGUACGGAACG [U2A G9A U13A C24A A45C] yielded a yeast fitness of 0.536. Work on GUUCCGUUGGCGUAAUGGGCACGCGCCCCCCUCCUAAGGAGAAGACUGCGGGUUCGAGUCCCGUACGGAACG [U19G A20C U26C U28C] yielded a yeast fitness of at most 0.5. For GUUCCGUUGGCGUAAUGGUAACCCGUCUCCCUCCUAACGAGAAGACUGCGGCUUCGAAUCCCGUACGGAACG [G23C G38C G52C G58A], the yeast fitness was at most 0.5. In the case of GUUGCGUUGGCGUAAUGGUAACGCGUCUCCCUCCUAAGGAGGAGACUGCGGGUUCGAGUCCCGUACGGAACG [C4G A42G], the yeast fitness is reported as 0.897. GUUCCGUUGGCGUAAUCGUAACGCGUCUCCCUCCUAAGGAGAAGACUGUGGGUUCGAGUCGCGUAUGGAACG [G17C C49U C61G C66U] showed a yeast fitness of at most 0.5. GUCCCGUUAGCGUAAUGGUAACGCGUCUCACUCCUAAGGAGAAGACUGCGGGUUCGAGUCCCGUACUGAACG [U3C G9A C30A G67U] gave a yeast fitness of at most 0.5. GUUCCGUUGGCGUAAUGGUAACGCGUCUCCCUCCUAAGGAGAACACUGCGGGUUCGAGUCCCGCACGGAACG [G44C U64C] gave a yeast fitness of 0.858. Variant GUUCCGUUGGCAUAAUGGUAACGCGUCACCCUCCUAAGGAGAAGACUGCGGGUCCGAGUCCCAUACGGAGCG [G12A U28A U54C G63A A70G] has a yeast fitness of at most 0.5. In the case of GUUCCGUUGGCAUAAUGGUAACGGGUCUACCUCCUAAGGAGAAGACUGCGGGUUCGAGUCCCGUACGGUGCG [G12A C24G C29A A69U A70G], the yeast fitness is reported as at most 0.5. In the case of GUUCCGUUGGCGUAGUGGUAUCGCGUCUCCCUCCUAAGGAGAAGACUGCGGGUUCGAGUCCCGUACGGAACG [A15G A21U], the yeast fitness is reported as 0.989. For GUUCCGUUGGCGUAAUGGUAAUGCGUCUCUCUCCUAAGGAGAAGACUGCGGGUUCGCGUCCCGUACGGAACG [C22U C30U A57C], the yeast fitness was 0.528. Variant GUUCCGUUGGCGUAAUGGUAGCGCGUUUCCCUCCUAAGGAGAAGACUGCGGGUUAGAGUCCCGUACGGAACG [A21G C27U C55A] has a yeast fitness of 0.701. GUUCCGUUGGCGUAAUGGUAACGCGUCUUCCUCCUAAGGACAAGACUGCGGGUUCGAGUCCUGUACGGAACG [C29U G41C C62U] showed a yeast fitness of 0.552. GUUCCGUUGGCGUAAUGGCAACGCGUCUCCCUCCUAAGGAGAAGACUGCGGGUUCGAGUCCCGUACGGAGCG [U19C A70G] showed a yeast fitness of 0.982. In the case of GUUCCGUUGGCGUAAUAGUAACGCGUCUCCCUCCUAAGGAGAAGACUGCGGGUCCGAGUCCCGUACGGAGCG [G17A U54C A70G], the yeast fitness is reported as at most 0.5. GUUCCGUUGACGUAAUGGUAACGCGUCUCCCUCCUAAGGAGAAGUCUGCGGGUUCGAGUCCCGUACGGAACG [G10A A45U] showed a yeast fitness of 0.673. Variant GUACCGUUGGCGUAAUGGUAACGCGUCUCCCGCCUAAGCAGAAGACUGCGGCUUCGAGUCCCGUACGGAACG [U3A U32G G39C G52C] has a yeast fitness of at most 0.5. With GUUUCGUUGGCGUAAUGGUAACGCGACUCCCUCCUAAGGAGAAGACUGCGGGUUCGAGUCCCGUACGGUACG [C4U U26A A69U] the yeast fitness was 0.641. GUUCCGUAGGCGUAAUGCUAACGCCUCUCCCUCCUAAGGAGAAGACUGCGGGUUCGAGUUACGUACGGAACG [U8A G18C G25C C60U C61A] gave a yeast fitness of at most 0.5. With GUUCCGUUGGCGUAAUGGUAACGCAUCUCCCUCCUAAGGAGAUGACUGCGGGUUCGAGUCCCGUACGGAACG [G25A A43U] the yeast fitness was 0.842.
